Laboratory results reported in ChEMBL document CHEMBL1177643, “Synthesis, DNA-binding ability and anticancer activity of benzothiazole/benzoxazole-pyrrolo[2,1-c][1,4]benzodiazepine conjugates” (Bioorg Med Chem, 2010).

How the values were obtained:
[1] = Growth inhibition of human […] cells after 48 hrs by sulforhodamine B assay; type: functional
Summary of the method: (§1)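 Panel of 60 human cancer cell lines; for each compound, dose–response curves per cell line measured at a minimum of five concentrations at 10-fold dilutions. Cells exposed continuously to drug for 48 h, and growth was read out by sulforhodamine B staining.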

ACHN = test: Growth inhibition of human ACHN cells after 48 hrs by sulforhodamine B assay; type: functional
Summary of the method: (§2)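 Dose–response in each cell line over at least five concentrations at 10-fold dilutions, with 48 h continuous exposure and sulforhodamine B read-out.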

NCI-H322M = test: Growth inhibition of human NCI-H322M cells after 48 hrs by sulforhodamine B assay; type: functional; summary of the method: as §1
A-375 [2] = test: Cell cycle arrest in human A375 cells assessed as accumulation at G1 phase at 2 uM after 24 hrs using propidium iodide staining by flow cytometry; type: functional
Summary of the method: (§3)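 A375 cells (5×10^5) grown 24 h, then exposed to compound 24 h (DMSO control). Trypsin–EDTA harvest, fixed in ice-cold 70% ethanol at 4 °C 30 min, RNase A 37 °C 30 min, propidium iodide staining. DNA content measured by flow cytometry on 20,000 events, gated as sub-G1/G0, G1, S and G2/M.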

SF-268 = test: Growth inhibition of human SF268 cells after 48 hrs by sulforhodamine B assay; type: functional; settings: SF-268, 48 h; summary of the method: as §1
A-375 [3] = test: Cell cycle arrest in human A375 cells assessed as accumulation at S phase at 2 uM after 24 hrs using propidium iodide staining by flow cytometry; type: functional; summary of the method: as §3
SK-MEL-5 = test: Growth inhibition of human SK-MEL-5 cells after 48 hrs by sulforhodamine B assay; type: functional; settings: SK-MEL-5, 48 h; summary of the method: as §1
IGROV-1 = test: Growth inhibition of human IGROV1 cells after 48 hrs by sulforhodamine B assay; type: functional; settings: IGROV-1, 48 h; summary of the method: as §1
A-375 [4] = test: Cell cycle arrest in human A375 cells assessed as accumulation at G2/M phase at 2 uM after 24 hrs using propidium iodide staining by flow cytometry; type: functional; summary of the method: as §3
MCF7 = test: Growth inhibition of human MCF7 cells after 48 hrs by sulforhodamine B assay; type: functional; settings: MCF7, 48 h; summary of the method: as §1
EKVX = test: Growth inhibition of human EKVX cells after 48 hrs by sulforhodamine B assay; type: functional; summary of the method: as §2
A498 = test: Growth inhibition of human A498 cells after 48 hrs by sulforhodamine B assay; type: functional; settings: A498, 48 h; summary of the method: as §2
SNB-75 = test: Growth inhibition of human SNB75 cells after 48 hrs by sulforhodamine B assay; type: functional; settings: SNB-75, 48 h; summary of the method: as §1
HCT-15 = test: Growth inhibition of human HCT15 cells after 48 hrs by sulforhodamine B assay; type: functional; settings: HCT-15, 48 h; summary of the method: as §1
SF-295 = test: Growth inhibition of human SF295 cells after 48 hrs by sulforhodamine B assay; type: functional; settings: SF-295, 48 h; summary of the method: as §1
UACC-257 = test: Growth inhibition of human UACC257 cells after 48 hrs by sulforhodamine B assay; type: functional; settings: UACC-257, 48 h; summary of the method: as §1
OVCAR-8 = test: Growth inhibition of human OVCAR8 cells after 48 hrs by sulforhodamine B assay; type: functional; settings: OVCAR-8, 48 h; summary of the method: as §1
CAKI-1 = test: Growth inhibition of human Caki1 cells after 48 hrs by sulforhodamine B assay; type: functional; settings: CAKI-1, 48 h; summary of the method: as §2
M14 = test: Growth inhibition of human M14 cells after 48 hrs by sulforhodamine B assay; type: functional; settings: M14, 48 h; summary of the method: as §1
LOX IMVI = test: Growth inhibition of human LOXIMVI cells after 48 hrs by sulforhodamine B assay; type: functional; summary of the method: as §1
K562 = test: Growth inhibition of human K562 cells after 48 hrs by sulforhodamine B assay; type: functional; settings: K562, 48 h; summary of the method: as §1
MOLT-4 = test: Growth inhibition of human MOLT4 cells after 48 hrs by sulforhodamine B assay; type: functional; settings: MOLT-4, 48 h; summary of the method: as §1
MDA-MB-435 = test: Growth inhibition of human MDA-MB-435 cells after 48 hrs by sulforhodamine B assay; type: functional; settings: MDA-MB-435, 48 h; summary of the method: as §1
SF-539 = test: Growth inhibition of human SF539 cells after 48 hrs by sulforhodamine B assay; type: functional; settings: SF-539, 48 h; summary of the method: as §1
Calf thymus DNA = test: Binding affinity to calf thymus duplex-form DNA assessed as melting temperature at 1:5 compound/DNA ratio after 18 hrs; type: nucleic-acid assay; settings: Bos taurus
MDA-MB-231 = test: Growth inhibition of human MDA-MB-231 cells after 48 hrs by sulforhodamine B assay; type: functional; settings: MDA-MB-231, 48 h; summary of the method: as §1
COLO 205 = test: Growth inhibition of human COLO205 cells after 48 hrs by sulforhodamine B assay; type: functional; settings: COLO 205, 48 h; summary of the method: as §2
U-251 = test: Growth inhibition of human U251 cells after 48 hrs by sulforhodamine B assay; type: functional; settings: U-251, 48 h; summary of the method: as §1
A-375 [5] = test: Cell cycle arrest in human A375 cells assessed as accumulation at G0 phase at 2 uM after 24 hrs using propidium iodide staining by flow cytometry; type: functional; summary of the method: as §3
T47D = test: Growth inhibition of human T47D cells after 48 hrs by sulforhodamine B assay; type: functional; summary of the method: as §1
BT-549 = test: Growth inhibition of human BT549 cells after 48 hrs by sulforhodamine B assay; type: functional; settings: BT-549, 48 h; summary of the method: as §2
SNB-19 = test: Growth inhibition of human SNB19 cells after 48 hrs by sulforhodamine B assay; type: functional; settings: SNB-19, 48 h; summary of the method: as §1
NCI-H522 = test: Growth inhibition of human NCI-H522 cells after 48 hrs by sulforhodamine B assay; type: functional; settings: NCI-H522, 48 h; summary of the method: as §1
PC-3 = test: Growth inhibition of human PC3 cells after 48 hrs by sulforhodamine B assay; type: functional; settings: PC-3, 48 h; summary of the method: as §1
SK-MEL-2 = test: Growth inhibition of human SK-MEL-2 cells after 48 hrs by sulforhodamine B assay; type: functional; settings: SK-MEL-2, 48 h; summary of the method: as §1
HL-60 = test: Growth inhibition of human HL-60(TB) cells after 48 hrs by sulforhodamine B assay; type: functional; settings: HL-60, 48 h; summary of the method: as §1
OVCAR-4 = test: Growth inhibition of human OVCAR4 cells after 48 hrs by sulforhodamine B assay; type: functional; settings: OVCAR-4, 48 h; summary of the method: as §1
NCI-H226 = test: Growth inhibition of human NCI-H226 cells after 48 hrs by sulforhodamine B assay; type: functional; settings: NCI-H226, 48 h; summary of the method: as §1
UO-31 = test: Growth inhibition of human UO31 cells after 48 hrs by sulforhodamine B assay; type: functional; settings: UO-31, 48 h; summary of the method: as §1
786-0 = test: Growth inhibition of human 786-0 cells after 48 hrs by sulforhodamine B assay; type: functional; settings: 786-0, 48 h; summary of the method: as §2
HOP-92 = test: Growth inhibition of human HOP92 cells after 48 hrs by sulforhodamine B assay; type: functional; settings: HOP-92, 48 h; summary of the method: as §1
OVCAR-3 = test: Growth inhibition of human OVCAR-3 cells after 48 hrs by sulforhodamine B assay; type: functional; settings: OVCAR-3, 48 h; summary of the method: as §1
SR = test: Growth inhibition of human SR cells after 48 hrs by sulforhodamine B assay; type: functional; summary of the method: as §1
KM12 = test: Growth inhibition of human KM12 cells after 48 hrs by sulforhodamine B assay; type: functional; settings: KM12, 48 h; summary of the method: as §1
SK-MEL-28 = test: Growth inhibition of human SK-MEL-28 cells after 48 hrs by sulforhodamine B assay; type: functional; settings: SK-MEL-28, 48 h; summary of the method: as §1

In the case of COc1cc(-c2nc3ccccc3s2)ccc1OCCCCOc1cc2c(cc1OC)C(=O)N1CCC[C@H]1C=N2, the GI50 [1] is reported as 309 nM, the GI50 (ACHN) is reported as 776 nM and the GI50 (NCI-H322M) is reported as 2570 nM. For the same compound, the Activity (A-375 [2]) was 69.69%, the GI50 (SF-268) was 1230 nM and the Activity (A-375 [3]) was 5%. It also gave a GI50 (SK-MEL-5) of 407 nM, a GI50 (IGROV-1) of 3090 nM and an Activity (A-375 [4]) of 4.45%. For the same compound, the GI50 (MCF7) was 407 nM, the GI50 (EKVX) was 1740 nM and the GI50 (A498) was 1620 nM. The GI50 (SNB-75) was 1230 nM, the GI50 (HCT-15) was 1320 nM and the GI50 (SF-295) was 1910 nM. For the same compound, the GI50 (UACC-257) was 2190 nM, the GI50 (OVCAR-8) was 1780 nM and the GI50 (CAKI-1) was 575 nM. The GI50 (M14) was 1230 nM, the GI50 (LOX IMVI) was 724 nM and the GI50 (K562) was 339 nM. It also gave a GI50 (MOLT-4) of 676 nM, a GI50 (MDA-MB-435) of 1350 nM and a GI50 (SF-539) of 537 nM. The ΔTm (Calf thymus DNA) was 0.5 °C, the GI50 (MDA-MB-231) was 525 nM and the GI50 (COLO 205) was 692 nM. It also gave a GI50 (U-251) of 417 nM, an Activity (A-375 [5]) of 20.86% and a GI50 (T47D) of 257 nM. For the same compound, the GI50 (BT-549) was 282 nM, the GI50 (SNB-19) was 1620 nM and the GI50 (NCI-H522) was 550 nM. For the same compound, the GI50 (PC-3) was 407 nM, the GI50 (SK-MEL-2) was 1230 nM and the GI50 (HL-60) was 513 nM. The GI50 (OVCAR-4) was 1620 nM, the GI50 (NCI-H226) was 2400 nM and the GI50 (UO-31) was 1230 nM. The GI50 (786-0) was 891 nM, the GI50 (HOP-92) was 263 nM and the GI50 (OVCAR-3) was 724 nM. For the same compound, the GI50 (SR) was 295 nM, the GI50 (KM12) was 1020 nM and the GI50 (SK-MEL-28) was 2140 nM.
For COc1cc(-c2nc3ccccc3s2)ccc1OCCCCCOc1cc2c(cc1OC)C(=O)N1CCC[C@H]1C=N2, the GI50 [1] was 74.1 nM, the GI50 (ACHN) was 53.7 nM and the GI50 (NCI-H322M) was 302 nM. It also gave an Activity (A-375 [2]) of 67.04%, a GI50 (SF-268) of 347 nM and an Activity (A-375 [3]) of 3.11%. The GI50 (SK-MEL-5) was 24.6 nM, the GI50 (IGROV-1) was 347 nM and the Activity (A-375 [4]) was 3.1%. The GI50 (MCF7) was 19.1 nM, the GI50 (EKVX) was 204 nM and the GI50 (A498) was 174 nM. For the same compound, the GI50 (SNB-75) was 145 nM, the GI50 (HCT-15) was 224 nM and the GI50 (SF-295) was 67.6 nM. The GI50 (UACC-257) was 186 nM, the GI50 (OVCAR-8) was 141 nM and the GI50 (CAKI-1) was 117 nM. For the same compound, the GI50 (M14) was 39.8 nM, the GI50 (LOX IMVI) was 18.2 nM and the GI50 (K562) was 20.4 nM. It also gave a GI50 (MOLT-4) of 43.6 nM, a GI50 (MDA-MB-435) of 85.1 nM and a GI50 (SF-539) of 39.8 nM. For the same compound, the ΔTm (Calf thymus DNA) was 6.3 °C, the GI50 (MDA-MB-231) was 89.1 nM and the GI50 (COLO 205) was 60.3 nM. It also gave a GI50 (U-251) of 33.9 nM, an Activity (A-375 [5]) of 26.75% and a GI50 (T47D) of 14.1 nM. The GI50 (BT-549) was 21.9 nM, the GI50 (SNB-19) was 219 nM and the GI50 (NCI-H522) was 41.7 nM. It also gave a GI50 (PC-3) of 41.7 nM, a GI50 (SK-MEL-2) of 178 nM and a GI50 (HL-60) of 33.1 nM. The GI50 (OVCAR-4) was 288 nM, the GI50 (NCI-H226) was 214 nM and the GI50 (UO-31) was 200 nM. For the same compound, the GI50 (786-0) was 27.5 nM, the GI50 (HOP-92) was 44.7 nM and the GI50 (OVCAR-3) was 97.7 nM. For the same compound, the GI50 (SR) was 17.4 nM, the GI50 (KM12) was 166 nM and the GI50 (SK-MEL-28) was 331 nM.
